PDI turbidity – inhibitors of human protein disulfide isomerase; P07237; PDI insulin aggregation turbidity, A650, 90 min; inhibition, % at 10 µM; hit rate 0.052% among 350,000;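 active = mean inhibition across replicates of 30% or more, whatever share of single replicates reach that level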
S100A4 MyoIIA – S100A4-myosin IIA interaction inhibition; AID 652163; hit rate 0.14% among 360,000; inhibition, % at 10.7 µM; P26447; S100A4/TAMRA-MyoIIA peptide fluorescence polarization;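 active = mean inhibition of at least 70% across replicates, with every replicate also reaching that level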
Target sequence (P26447 whole entry, looked up): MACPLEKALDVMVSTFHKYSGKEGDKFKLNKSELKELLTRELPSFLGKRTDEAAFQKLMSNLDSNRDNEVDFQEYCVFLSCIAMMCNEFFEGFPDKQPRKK
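assay system = human S100A4 monomer with TAMRA-labelled myosin IIA peptide | also added = labelled myosin peptide probe, 5 nM | incubation = 5 min between mix addition and reading | control set = DMSO and TFP controls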
SIRT5 inh – blocks human SIRT5 desuccinylation of peptide; Purified SirT5, succinyl-peptide AMC, trypsin-coupled fluorescence; inhibition, % at 15 µM; hit rate 1.1% among 330,000; AID 652115; in the data active = inhibition above about 15%
GSIS activator – GLuc luminescence reporter in INS-1E cells, primary screen for activators of glucose-dependent secretion of insulin | INS-1E GLuc reporter insulin secretion, 2-3 h | activation, % at 16.6 µM | hit rate 0.61% among 370,000 | AID 743287;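 active = lowest replicate activation of at least 40%, so every replicate reaches that level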
ERp5 inh – blocks human ERp5 reductase activity on insulin | Q15084 | ERp5 insulin aggregation, absorbance 650 nm, 90 min | inhibition, % at 9.99 µM | hit rate 0.05% among 350,000 | AID 651711;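 active = mean replicate inhibition above about 25%, with every replicate also reaching it, limit read from the data, passing the limit was not always enough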
Target sequence (Q15084 whole entry, looked up): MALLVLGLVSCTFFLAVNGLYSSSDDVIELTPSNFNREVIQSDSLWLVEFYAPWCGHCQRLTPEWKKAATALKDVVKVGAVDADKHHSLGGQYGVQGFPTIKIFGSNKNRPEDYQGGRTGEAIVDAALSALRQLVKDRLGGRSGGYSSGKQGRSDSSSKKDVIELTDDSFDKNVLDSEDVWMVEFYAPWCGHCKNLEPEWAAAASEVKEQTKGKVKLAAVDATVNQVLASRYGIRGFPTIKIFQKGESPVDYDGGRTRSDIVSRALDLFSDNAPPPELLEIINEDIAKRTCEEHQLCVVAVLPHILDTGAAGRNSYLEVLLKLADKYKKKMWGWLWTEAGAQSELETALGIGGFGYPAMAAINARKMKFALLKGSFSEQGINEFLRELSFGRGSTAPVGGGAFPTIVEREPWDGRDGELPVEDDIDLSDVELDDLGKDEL
Numbers stand for hits. An excerpt weighted towards active compounds, which were near 1.5% of everything screened.

`CCOC(=O)C1=C(COC(=O)/C=C/c2ccc(OCC)c(OC)c2)NC(=O)NC1C` (stereo not drawn) gave PDI turbidity inactive, S100A4 MyoIIA inactive, SIRT5 inh inactive, GSIS activator 90 and ERp5 inh inactive.
Screening COc1ccc(S(=O)(=O)N(C)C[C@H]2OCCCC[C@H](C)Oc3ccc(NC(=O)NC(C)C)cc3C(=O)N([C@@H](C)CO)C[C@H]2C)cc1 returned S100A4 MyoIIA inactive, SIRT5 inh inactive, GSIS activator inactive and ERp5 inh inactive.
`O=C(Nc1ccc(F)cc1)N1C[C@H]2[C@@H](c3ccccc31)[C@H](CO)N2C(=O)c1ccccn1` gave S100A4 MyoIIA inactive, SIRT5 inh inactive, GSIS activator inactive and ERp5 inh inactive.
Screening O=C1COc2ccc(C(=O)COC(=O)CCSc3ccc(Cl)cc3)cc2N1 returned PDI turbidity inactive, S100A4 MyoIIA inactive, SIRT5 inh 16, GSIS activator inactive and ERp5 inh inactive.
`CCN(CC(=O)Nc1ccccc1OC)CC(=O)Nc1ccccc1-c1ccccc1` gave PDI turbidity inactive, S100A4 MyoIIA inactive, GSIS activator inactive and ERp5 inh inactive.
C[C@H]1CN([C@@H](C)CO)C(=O)c2cc(NC(=O)Nc3ccc4c(c3)OCO4)ccc2O[C@@H]1CN(C)C(=O)NC1CCCCC1 was read as S100A4 MyoIIA inactive, SIRT5 inh 16, GSIS activator inactive and ERp5 inh inactive.
`C[C@H](CO)N1C[C@H](C)[C@H](CN(C)C(=O)NC2CCCCC2)Oc2ccc(NC(=O)Nc3ccccc3)cc2C1=O` gave S100A4 MyoIIA inactive, SIRT5 inh 22, GSIS activator inactive and ERp5 inh inactive.
C[C@H](CO)N1C[C@H](C)[C@@H](CN(C)Cc2ccc3c(c2)OCO3)Oc2ccc(NS(=O)(=O)c3cn(C)cn3)cc2CC1=O was read as GSIS activator inactive.
For COc1cc(CNc2ccc3[nH]c(=O)[nH]c3c2)ccc1OCc1c(F)cccc1Cl the results were PDI turbidity inactive, S100A4 MyoIIA inactive, SIRT5 inh inactive, GSIS activator inactive and ERp5 inh inactive.
For C[C@H](CO)N1C[C@H](C)[C@@H](CN(C)S(=O)(=O)c2ccccc2)Oc2ccc(NC(=O)Nc3ccc(C(F)(F)F)cc3)cc2CC1=O the results were S100A4 MyoIIA inactive, SIRT5 inh 19, GSIS activator inactive and ERp5 inh inactive.
`c1ccc2c(c1)[nH]c1nc3nncn3nc12` gave PDI turbidity inactive, S100A4 MyoIIA inactive, SIRT5 inh 18, GSIS activator inactive and ERp5 inh inactive.
Screening CCOC(=O)c1ccccc1NC(=O)CN(c1ccccc1OC)S(C)(=O)=O returned PDI turbidity inactive and GSIS activator 62.
C[C@@H]1CN([C@@H](C)CO)S(=O)(=O)c2ccc(C#CC(C)(C)O)cc2O[C@H]1CN(C)Cc1ccc(-c2ccccc2)cc1 was read as S100A4 MyoIIA inactive, SIRT5 inh inactive, GSIS activator inactive and ERp5 inh inactive.
C[C@@H]1CN([C@H](C)CO)S(=O)(=O)c2ccc(C3=CCCCC3)cc2O[C@H]1CN(C)C(=O)Cc1ccncc1 was read as S100A4 MyoIIA inactive, SIRT5 inh 17, GSIS activator inactive and ERp5 inh inactive.
`C[C@H]1CN([C@@H](C)CO)C(=O)Cc2cc(NS(=O)(=O)c3ccc(Cl)cc3)ccc2O[C@H]1CN(C)Cc1ccc(Cl)c(Cl)c1` gave S100A4 MyoIIA inactive, SIRT5 inh inactive, GSIS activator inactive and ERp5 inh inactive.
`Cc1ccc(C(=O)NC2CCCc3c2cnn3-c2ccc(F)cc2F)cn1` (stereo not drawn) gave PDI turbidity inactive, S100A4 MyoIIA inactive, SIRT5 inh 20, GSIS activator inactive and ERp5 inh inactive.
For CCCC#Cc1ccc2c(c1)O[C@H](CN(C)Cc1ccncc1)[C@H](C)CN([C@@H](C)CO)S2(=O)=O the results were S100A4 MyoIIA inactive, SIRT5 inh inactive, GSIS activator inactive and ERp5 inh inactive.
Screening C[C@H](CO)N1C[C@H](C)[C@H](CN(C)Cc2ccccc2)Oc2ccc(NS(=O)(=O)c3ccccc3)cc2CC1=O returned S100A4 MyoIIA 87, SIRT5 inh inactive, GSIS activator inactive and ERp5 inh inactive.
`O=C(O)C1C2CCC(C2)C1C(=O)NCCc1ccc(F)cc1` (stereo not drawn) gave PDI turbidity inactive, S100A4 MyoIIA inactive, SIRT5 inh 17 and ERp5 inh inactive.
Screening O=C1C=C(c2c(O)ccc3ccccc23)c2ccccc2C1=O returned PDI turbidity inactive, S100A4 MyoIIA inactive, GSIS activator 41 and ERp5 inh inactive.
Screening Cn1c(/C(C#N)=C/c2ccncc2)nc2ccccc21 returned PDI turbidity inactive, S100A4 MyoIIA inactive, SIRT5 inh inactive, GSIS activator inactive and ERp5 inh inactive.
For O=C(c1c(O)cc(O)cc1O)C1c2c(cc(O)c3c2O[C@H](c2ccc(O)cc2)[C@@H](O)C3)OC1c1ccc(O)cc1 (stereo partly drawn) the results were PDI turbidity 53, S100A4 MyoIIA inactive, GSIS activator inactive and ERp5 inh inactive.
`O=C(NCC[C@@H]1CC[C@@H](NS(=O)(=O)c2cccc(F)c2)[C@@H](CO)O1)C1CCOCC1` gave S100A4 MyoIIA inactive, SIRT5 inh 38, GSIS activator inactive and ERp5 inh inactive.
C[C@H]1CN([C@@H](C)CO)C(=O)c2cc(NC(=O)CCN3CCOCC3)ccc2O[C@@H]1CN(C)Cc1ccc(C(=O)O)cc1 was read as S100A4 MyoIIA inactive, SIRT5 inh inactive, GSIS activator inactive and ERp5 inh inactive.
CC(C)Cn1c(=O)n(C)c(=O)c2[nH]cnc21 was read as PDI turbidity inactive, S100A4 MyoIIA inactive, SIRT5 inh inactive, GSIS activator 73 and ERp5 inh inactive.
Screening Cc1ccc2cc(CN(CC3CCCO3)C(=O)c3cccs3)c(=O)[nH]c2c1 (stereo not drawn) returned PDI turbidity inactive, S100A4 MyoIIA inactive, SIRT5 inh inactive, GSIS activator inactive and ERp5 inh inactive.
O=C(c1ccc2c(c1)OCO2)N1CC(=O)N2[C@H](CO)[C@@H](c3ccc(C#CCC4CCCC4)cc3)[C@H]2C1 was read as S100A4 MyoIIA inactive, SIRT5 inh 16, GSIS activator inactive and ERp5 inh inactive.
Cc1ccc(CNC(=O)CSCc2ccccc2)cc1 was read as PDI turbidity inactive, S100A4 MyoIIA inactive, SIRT5 inh inactive, GSIS activator inactive and ERp5 inh inactive.
CCCNC(=O)C1(C)CCN(C(=O)c2cccc(OC(F)(F)F)c2)C1 (stereo not drawn) was read as PDI turbidity inactive, S100A4 MyoIIA inactive, GSIS activator inactive and ERp5 inh inactive.
Screening O=C(O)[C@@H]1[C@@H](CO)[C@@H]2Cn3c(ccc(/C=C/c4ccccc4)c3=O)[C@@H]2N1C(=O)c1cnccn1 returned S100A4 MyoIIA inactive, SIRT5 inh inactive, GSIS activator inactive and ERp5 inh inactive.

High-throughput results as filed in PubChem BioAssay.
